Source: ChEMBL document CHEMBL1833841, “Synthesis and biological evaluation of a novel class of isatin analogs as dual inhibitors of tubulin polymerization and Akt pathway” (Bioorg Med Chem, 2011)
Structures can show the parent of a compound that is named as a salt. Activity calls are given as the source filed them. The calls are words filed in the database; no cut-off is given here.

Assays:
MCF7 = experiment: Cytotoxicity against human MCF7 cells after 48 hrs by MTS assay; format: functional, cell-based; conditions: MCF7, 48 h
Procedure, shortened: (§1)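 A549, MCF-7 and UACC903 cells grown in DMEM with 10% FBS at 37°C, 5% CO2. 5×10^3 cells/well were left to adhere 24 h, then treated 48 h with compound (DMSO stock diluted in DMEM, 0.5–50 µM). MTS read at 490 nm and normalized to control. Dose-response fitted as sigmoidal, variable slope. Triplicates from at least two independent experiments.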

A549 = experiment: Cytotoxicity against human A549 cells after 48 hrs by MTS assay; format: functional, cell-based; conditions: A549, 48 h; procedure, shortened: as §1
UACC-903 = experiment: Cytotoxicity against human UACC903 cells after 48 hrs by MTS assay; format: functional, cell-based; conditions: UACC-903, 48 h; procedure, shortened: as §1
HT-29 [1] = experiment: Cytotoxicity against human HT-29 cells after 48 hrs by MTS assay; format: functional, cell-based; conditions: HT-29, 48 h
Procedure, shortened: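 HT29 cells maintained in RPMI with 10% FBS. 5×10^3 cells/well were left to adhere 24 h, then exposed 48 h to compound (DMSO stock diluted in DMEM, 0.5–50 µM). MTS absorbance at 490 nm normalized to control. IC50 from sigmoidal variable-slope fit. Triplicates, at least two independent experiments.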

HT-29 [2] = experiment: Induction of apoptosis in human HT-29 cells assessed as viable cells at 5 uM after 24 hrs by PE annexin V and 7-Aminoactinomycin D staining-based flow cytometry (reference value: 93.2%); format: functional; conditions: HT-29, 24 h, read-out: Activity
Procedure, shortened: (§2)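 HT29 cells were treated with 1.25–5.0 µM compound or DMSO for 24 h at 37°C, harvested by low-speed centrifugation and washed twice in cold PBS. They were resuspended in binding buffer at 1×10^6 cells/ml, stained with PE annexin V and 7-AAD for 15 min at RT in the dark, and quantified by flow cytometry.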

HT-29 [3] = experiment: Induction of apoptosis in human HT-29 cells assessed as viable cells at 1.25 uM after 24 hrs by PE annexin V and 7-Aminoactinomycin D staining-based flow cytometry (reference value: 93.2%); format: functional; conditions: HT-29, 24 h, read-out: Activity; procedure, shortened: as §2
HT-29 [4] = experiment: Induction of apoptosis in human HT-29 cells after 24 hrs by PE annexin V and 7-Aminoactinomycin D staining-based flow cytometry; format: functional, cell-based; procedure, shortened: as §2
HT-29 [5] = experiment: Induction of apoptosis in human HT-29 cells assessed as dead cells at 1.25 uM after 24 hrs by PE annexin V and 7-Aminoactinomycin D staining-based flow cytometry (reference value: 1.33%); format: functional
Procedure, shortened: (§3)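 HT29 cells (RPMI, 10% FBS) treated with 1.25, 2.5 or 5 μM, or DMSO control, for 24 h at 37 °C. Cells then harvested, washed twice in cold PBS and resuspended at 1×10^6 cells/ml in binding buffer. Stained with PE annexin V and 7-AAD for 15 min at RT in the dark, then analysed by flow cytometry. 7-AAD-positive cells counted as dead.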

HT-29 [6] = experiment: Inhibition of AKT expression in human HT-29 cells assessed as total AKT level at 2 uM after 24 hrs by Western blotting; format: functional, cell-based
Procedure, shortened: (§4)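 HT29 cells treated 24 h with 1 or 2 µM compound or no drug. Lysed in HEPES/NaCl/EDTA/NP40 buffer with phosphatase and protease inhibitors. Protein equalized by Bradford, run on 10% gels, semi-dry transfer to nitrocellulose, blocked in 5% milk. Pan-Akt or phospho-Akt rabbit polyclonal primaries overnight at 4°C, HRP secondaries, chemiluminescence. β-actin loading control.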

HT-29 [7] = experiment: Induction of apoptosis in human HT-29 cells assessed as late apoptosis or necrotic cells at 2.5 uM after 24 hrs by PE annexin V and 7-Aminoactinomycin D staining-based flow cytometry (reference value: 4.1%); format: functional; procedure, shortened: as §2
HT-29 [8] = experiment: Induction of apoptosis in human HT-29 cells assessed as late apoptosis or necrotic cells at 1.25 uM after 24 hrs by PE annexin V and 7-Aminoactinomycin D staining-based flow cytometry (reference value: 4.1%); format: functional; procedure, shortened: as §2
HT-29 [9] = experiment: Induction of apoptosis in human HT-29 cells at 2.5 uM after 24 hrs by PE annexin V and 7-Aminoactinomycin D staining-based flow cytometry; format: functional; procedure, shortened: as §3
HT-29 [10] = experiment: Induction of apoptosis in human HT-29 cells assessed as viable cells at 2.5 uM after 24 hrs by PE annexin V and 7-Aminoactinomycin D staining-based flow cytometry (reference value: 93.2%); format: functional; conditions: HT-29, 24 h, read-out: Activity; procedure, shortened: as §2
Bos taurus = species: Bos taurus; experiment: Inhibition of bovine brain tubulin polymerization at 10 uM after 1 hrs by fluorescence assay
Procedure, shortened: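 Compound at 10 µM final, DMSO as control. Fluorescence (ex 360, em 440 nm) read every 10 s for 1 h at 37°C, duplicate wells.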

[11] = molecular target: RAC-alpha serine/threonine-protein kinase (Homo sapiens) (UniProt P31749); experiment: Inhibition of AKT phosphorylation in human HT-29 cells assessed as p-AKT level at 1 uM after 24 hrs by Western blotting; format: cell-based; procedure, shortened: as §4
HT-29 [12] = experiment: Induction of apoptosis in human HT-29 cells assessed as increase in caspase 3/7 activation after 24 hrs by fluorescence spectrophotometry; format: functional, cell-based
Procedure, shortened: (§5)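 HT29 cells seeded at 1×10^4/well and grown 24 h, then treated 24 h with 1.25–5 µM compound or DMSO. Equal volume of Apo-ONE caspase-3/7 reagent added, shaken 30 s, incubated 2 h at RT. Cleaved-substrate fluorescence read at ex 498/em 521 nm, expressed relative to DMSO cells. Means ± SD, triplicate, one representative experiment.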

HT-29 [13] = experiment: Induction of apoptosis in human HT-29 cells assessed as early apoptotic cells at 5 uM after 24 hrs by PE annexin V and 7-Aminoactinomycin D staining-based flow cytometry (reference value: 1.37%); format: functional; procedure, shortened: as §2
HT-29 [14] = experiment: Induction of apoptosis in human HT-29 cells assessed as late apoptosis or necrotic cells at 5 uM after 24 hrs by PE annexin V and 7-Aminoactinomycin D staining-based flow cytometry (reference value: 4.1%); format: functional; procedure, shortened: as §2
HT-29 [15] = experiment: Induction of apoptosis in human HT-29 cells assessed as dead cells at 2.5 uM after 24 hrs by PE annexin V and 7-Aminoactinomycin D staining-based flow cytometry (reference value: 1.33%); format: functional; procedure, shortened: as §3
HT-29 [16] = experiment: Induction of apoptosis in human HT-29 cells assessed as dead cells at 5 uM after 24 hrs by PE annexin V and 7-Aminoactinomycin D staining-based flow cytometry (reference value: 1.33%); format: functional; procedure, shortened: as §3
HT-29 [17] = experiment: Inhibition of AKT expression in human HT-29 cells assessed as total AKT level at 1 uM after 24 hrs by Western blotting; format: functional, cell-based; procedure, shortened: as §4
HT-29 [18] = experiment: Induction of apoptosis in human HT-29 cells assessed as increase in caspase 3/7 activation after 24 hrs by fluorescence spectrophotometry relative to control; format: functional; set-up: concentration or dose not given beside the values; procedure, shortened: as §5
HT-29 [19] = experiment: Induction of apoptosis in human HT-29 cells at 5 uM after 24 hrs by PE annexin V and 7-Aminoactinomycin D staining-based flow cytometry (reference value: 6.8%); format: functional; procedure, shortened: as §3
HT-29 [20] = experiment: Induction of apoptosis in human HT-29 cells at 1.25 uM after 24 hrs by PE annexin V and 7-Aminoactinomycin D staining-based flow cytometry; format: functional; procedure, shortened: as §3
HT-29 [21] = experiment: Induction of apoptosis in human HT-29 cells assessed as early apoptotic cells at 1.25 uM after 24 hrs by PE annexin V and 7-Aminoactinomycin D staining-based flow cytometry (reference value: 1.37%); format: functional; procedure, shortened: as §2
HT-29 [22] = experiment: Induction of apoptosis in human HT-29 cells assessed as early apoptotic cells at 2.5 uM after 24 hrs by PE annexin V and 7-Aminoactinomycin D staining-based flow cytometry (reference value: 1.37%); format: functional; procedure, shortened: as §2

Chain of RAC-alpha serine/threonine-protein kinase (Homo sapiens) (P31749 whole entry): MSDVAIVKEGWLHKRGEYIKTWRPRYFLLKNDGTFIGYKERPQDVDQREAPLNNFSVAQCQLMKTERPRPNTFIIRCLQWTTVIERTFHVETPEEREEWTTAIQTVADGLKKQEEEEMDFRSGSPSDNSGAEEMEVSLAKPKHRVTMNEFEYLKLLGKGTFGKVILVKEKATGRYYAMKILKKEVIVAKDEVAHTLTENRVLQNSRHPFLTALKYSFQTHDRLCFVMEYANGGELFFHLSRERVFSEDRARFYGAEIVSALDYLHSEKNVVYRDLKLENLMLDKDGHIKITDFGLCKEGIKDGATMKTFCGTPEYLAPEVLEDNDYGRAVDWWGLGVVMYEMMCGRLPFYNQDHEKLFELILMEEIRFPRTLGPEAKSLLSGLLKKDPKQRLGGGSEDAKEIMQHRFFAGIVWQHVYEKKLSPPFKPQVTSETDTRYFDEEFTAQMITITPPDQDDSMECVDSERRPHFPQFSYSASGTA

## N#C[Se]CCCCN1C(=O)C(=O)c2cc(Br)cc(Br)c21
MCF7
  IC50: 1.53 µM
A549
  IC50: 3.15 µM
UACC-903
  IC50: 9.03 µM
HT-29 [1]
  IC50: 2.39 µM

## O=C1C(=O)N(CCCCCl)c2c(Br)cc(Br)cc21
MCF7
  IC50: 14.9 µM
A549
  IC50: 3.81 µM
UACC-903
  IC50: 3.74 µM
HT-29 [1]
  IC50: 2.51 µM

## O=C1C(=O)N(Cc2ccc(CBr)cc2)c2c(Br)cc(Br)cc21
MCF7
  IC50: 27.7 µM
A549
  IC50: 7.86 µM
UACC-903
  IC50: 2.64 µM
HT-29 [1]
  IC50: 5.1 µM

## O=C1C(=O)N(Cc2ccc(CN=C=S)cc2)c2c(Br)cc(Br)cc21
HT-29 [2]
  viability at 5 µM: 38.8%
MCF7
  IC50: 12 µM
HT-29 [3]
  viability at 1.25 µM: 83.6%
A549
  IC50: 3.82 µM
HT-29 [4]
  Activity: Dose-dependent effect
HT-29 [5]
  Activity: 4.29%
HT-29 [6]
  inhibition: Active
HT-29 [7]
  Activity: 23.3%
HT-29 [8]
  Activity: 8.59%
HT-29 [9]
  Activity: 36.64%
HT-29 [10]
  viability at 2.5 µM: 63.4%
Bos taurus
  inhibition: 77%
[11]
  inhibition: inactive
HT-29 [12]
  Activity: Dose-dependent effect
UACC-903
  IC50: 3.11 µM
HT-29 [13]
  Activity: 2.93%
HT-29 [14]
  Activity: 47.5%
HT-29 [15]
  Activity: 6.56%
HT-29 [1]
  IC50: 1.09 µM
HT-29 [16]
  Activity: 10.8%
HT-29 [17]
  inhibition: Active
HT-29 [18]
  fold change (FC): 16
HT-29 [19]
  Activity: 61.23%
HT-29 [20]
  Activity: 16.38%
HT-29 [21]
  Activity: 3.5%
HT-29 [22]
  Activity: 6.78%

## CC(=O)O[C@H]1C(=O)[C@@]2(C)[C@H]([C@H](OC(=O)c3ccccc3)[C@]3(O)C[C@H](OC(=O)[C@H](O)[C@@H](NC(=O)c4ccccc4)c4ccccc4)C(C)=C1C3(C)C)[C@]1(OC(C)=O)CO[C@@H]1C[C@@H]2O
Bos taurus
  inhibition: inactive

## N#CSCCCN1C(=O)C(=O)c2cc(Br)cc(Br)c21
MCF7
  IC50: 9.78 µM
A549
  IC50: 3.53 µM
UACC-903
  IC50: 2.89 µM
HT-29 [1]
  IC50: 3.24 µM

## N#C[Se]Cc1ccc(CN2C(=O)C(=O)c3cc(Br)cc(Br)c32)cc1
MCF7
  IC50: 1.45 µM
A549
  IC50: 2.41 µM
UACC-903
  IC50: 12.1 µM
HT-29 [1]
  IC50: 2.59 µM

## N#C[Se]CCCN1C(=O)C(=O)c2cc(Br)cc(Br)c21
HT-29 [2]
  viability at 5 µM: 43.8%
MCF7
  IC50: 1.65 µM
HT-29 [3]
  viability at 1.25 µM: 92.1%
A549
  IC50: 3.46 µM
HT-29 [4]
  Activity: Dose-dependent effect
HT-29 [5]
  Activity: 1.53%
HT-29 [7]
  Activity: 6.27%
HT-29 [8]
  Activity: 4.45%
HT-29 [9]
  Activity: 10.44%
HT-29 [10]
  viability at 2.5 µM: 89.6%
Bos taurus
  inhibition: 63%
HT-29 [12]
  Activity: Dose-dependent effect
UACC-903
  IC50: 21.6 µM
HT-29 [13]
  Activity: 48.6%
HT-29 [14]
  Activity: 5.79%
HT-29 [15]
  Activity: 1.92%
HT-29 [1]
  IC50: 3.18 µM
HT-29 [16]
  Activity: 1.89%
HT-29 [18]
  fold change (FC): 16
HT-29 [19]
  Activity: 56.28%
HT-29 [20]
  Activity: 7.92%
HT-29 [21]
  Activity: 1.94%
HT-29 [22]
  Activity: 2.25%

## CC[C@]1(O)C[C@@H]2CN(CCc3c([nH]c4ccccc34)[C@@](C(=O)OC)(c3cc4c(cc3OC)N(C)[C@H]3[C@@](O)(C(=O)OC)[C@H](OC(C)=O)[C@]5(CC)C=CCN6CC[C@]43[C@@H]65)C2)C1 [VINBLASTINE SULFATE]
Bos taurus
  inhibition: 66%
UACC-903
  IC50: 1.65 µM
HT-29 [1]
  IC50: 0.55 µM

## O=C1C(=O)N(CCCCl)c2c(Br)cc(Br)cc21
MCF7
  IC50: 21.5 µM
A549
  IC50: 5.27 µM
UACC-903
  IC50: 8.57 µM
HT-29 [1]
  IC50: 2.57 µM

## N#CSCCCCN1C(=O)C(=O)c2cc(Br)cc(Br)c21
MCF7
  IC50: 22.1 µM
A549
  IC50: 5.53 µM
UACC-903
  IC50: 2.06 µM
HT-29 [1]
  IC50: 2.42 µM
